Experimental data published in ChEMBL document CHEMBL1151257, “Cytotoxic furanosesterterpenes from a marine sponge Psammocinia sp” (J Nat Prod, 2004).
Values after ≈ are worked out from the molar mass of the structure shown.

How the values were obtained:
A549 = test: Cytotoxicity against human A549 cells; assay type: functional; conditions: read-out: ED50 (the source's name)
SK-OV-3 = test: Cytotoxicity against human SKOV3 cells; assay type: functional; conditions: read-out: ED50 (the source's name)
SK-MEL-2 = test: Cytotoxicity against human SK-MEL-2 cells; assay type: functional; conditions: read-out: ED50 (the source's name)
XF498 = test: Cytotoxicity against human XF498 cells; assay type: functional; conditions: read-out: ED50 (the source's name)
HCT-15 = test: Cytotoxicity against human HCT15 cells; assay type: functional; conditions: read-out: ED50 (the source's name)
Simian virus 40 [1] = test: Inhibition of SV40 DNA replication in human HeLa cells at 125 uM; assay type: functional; conditions: Betapolyomavirus macacae
Method in brief: (§1)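 SV40 DNA replication reaction run at 37 °C for 2 h; replication quantified as acid-insoluble radioactivity.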

[2] = Inhibition of DNA polymerase alpha
Method in brief: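 DNA polymerase α reaction incubated at 37 °C for 30 min; activity read as acid-insoluble radioactivity.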

Simian virus 40 [3] = test: Inhibition of SV 40 DNA replication in human HeLa cells at 250 uM; assay type: functional; conditions: Betapolyomavirus macacae; method in brief: as §1
Simian virus 40 [4] = test: Inhibition of SV 40 DNA replication in human HeLa cells at 500 uM; assay type: functional; conditions: Betapolyomavirus macacae; method in brief: as §1

| IC50 [2] [µM] | Compound | EC50 (A549) [µg/mL] | EC50 (SK-OV-3) [µg/mL] | EC50 (SK-MEL-2) [µg/mL] | EC50 (XF498) [µg/mL] | EC50 (HCT-15) [µg/mL] | inhibition at 125 µM (Simian virus 40 [1]) [%] | inhibition at 250 µM (Simian virus 40 [3]) [%] | inhibition at 500 µM (Simian virus 40 [4]) [%] |
| --- | --- | --- | --- | --- | --- | --- | --- | --- | --- |
| – | CC1=C(O)/C(=C/[C@H](C)CCC/C(C)=C/CC/C(C)=C/CCc2ccoc2)OC1=O | 24.1 (≈ 60.5 µM) | 18.6 (≈ 46.7 µM) | 19 (≈ 47.7 µM) | 22.1 (≈ 55.5 µM) | 23.5 (≈ 59 µM) | – | – | – |
| – | COC1C=C(CC/C=C(\C)CC/C=C(\C)CCCC(C)/C=C2\OC(=O)C(C)=C2O)C(OC)O1 (centres undefined) [PSAMMOCININ B] | 8.2 (≈ 17.8 µM) | 12.6 (≈ 27.4 µM) | 7.5 (≈ 16.3 µM) | 7.8 (≈ 16.9 µM) | 19.2 (≈ 41.7 µM) | – | – | – |
| – | CC1=C(O)[C@@H](C/C(C)=C/CCC(C)/C=C/C=C(\C)CCCc2ccoc2)OC1=O (some centres undefined) [PALINURIN] | 5.2 (≈ 13 µM) | 10.2 (≈ 25.6 µM) | 4.4 (≈ 11 µM) | 5.1 (≈ 12.8 µM) | 5.4 (≈ 13.5 µM) | – | – | – |
| – | CC1=C(O)/C(=C/[C@H](C)CC/C=C(/C)CCC/C(C)=C\CCc2ccoc2)OC1=O | > 30 | 14.1 (≈ 35.4 µM) | 14.4 (≈ 36.1 µM) | 20.3 (≈ 50.9 µM) | 16 (≈ 40.1 µM) | – | – | – |
| 5 | CC1=C(O)/C(=C/[C@H](C)CC/C=C(/C)CC/C=C(\C)CCCc2ccoc2)OC1=O | 10.5 (≈ 26.3 µM) | 7.5 (≈ 18.8 µM) | 5.8 (≈ 14.6 µM) | 8.7 (≈ 21.8 µM) | 11 (≈ 27.6 µM) | 30 | 60 | 100 |
| – | COc1cccc2c1C(=O)c1c(O)c3c(c(O)c1C2=O)C[C@@](O)(C(=O)CO)C[C@@H]3O[C@H]1C[C@H](N)[C@H](O)[C@H](C)O1 [DOXORUBICIN] | 0.03 (≈ 0.0552 µM) | 0.15 (≈ 0.276 µM) | 0.05 (≈ 0.092 µM) | 0.15 (≈ 0.276 µM) | 0.12 (≈ 0.221 µM) | – | – | – |
| – | CC1=C(O)[C@@H](C/C(C)=C/C=C/C(C)CCC/C(C)=C/CCc2ccoc2)OC1=O (some centres undefined) [ISOPALINURIN] | > 30 | 16.5 (≈ 41.4 µM) | 10.7 (≈ 26.8 µM) | 10 (≈ 25.1 µM) | > 30 | – | – | – |
| – | CC1=C/C(=C/[C@H](C)CCC(=O)C(C)CCC/C(C)=C/CCc2ccoc2)OC1=O (some centres undefined) [PSAMMOCININ A2] | 7.5 (≈ 18.8 µM) | 12.3 (≈ 30.9 µM) | 4.8 (≈ 12 µM) | 10.5 (≈ 26.3 µM) | 11.7 (≈ 29.4 µM) | – | – | – |
| – | CC1=C/C(=C/[C@H](C)CCC(=O)/C(C)=C/CC/C(C)=C/CCc2ccoc2)OC1=O [PSAMMOCININ A1] | > 30 | > 30 | 7.5 (≈ 18.9 µM) | 28.1 (≈ 70.9 µM) | 20.5 (≈ 51.7 µM) | – | – | – |
